Data reported in paper PMC11877486 (Science Progress, 2025).
Counter-ions that a name gives are not always drawn. Like-named read-outs stand apart in the source and are kept apart here. One block for each compound: values may come before it. Peptide text beside a SMILES is read from it.

Legend:
[1] = Plasma concentration of colistin sulfate in patients on CVVHDF; assay type: in vivo; settings: human, iv, SD
Procedure, shortened: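 Adult patients on CVVHDF (AN69 polyacrylonitrile filter; blood flow 100–200 ml/min) received iv colistin sulfate infused over 0.5 h or 2 h. At steady state, samples were drawn from the dorsal foot artery just before dosing (Cmin) and at roughly 0.5, 1, 2, 4 and 6 h after. Plasma was stored at −80°C. Colistin A and B were measured separately by UHPLC-MS/MS on a HILIC column (LOQ 0.027 and 0.053 mg/l) and summed. AUC0−24h was calculated by the trapezoidal rule.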

Population PK model = assay type: in vivo, human
Procedure, shortened: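 NONMEM 7.4 was fitted to 86 plasma concentrations from 20 CVVHDF patients, using FOCE to compare one- and two-compartment models. Interindividual variability was exponential. […] Validation used goodness-of-fit plots, a pcVPC with 1000 simulated patients and a 1000-sample bootstrap.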

[2] = derived from preclinical studies; cited from earlier work
[3] = cited from earlier work; for population typical value CL, previous research: critically ill patients
[4] = cited from earlier work
[5] = cited from earlier work; remark: listed apart in the source
[6] = tested on: isolated pathogens (CRO), mainly Klebsiella pneumoniae, Acinetobacter baumannii, Pseudomonas aeruginosa; assay: Drug sensitivity of isolated pathogens; assay type: cell-based; settings: all isolated pathogens (CRO) of the 20 patients
[7] = cited from earlier work; for population typical value of CL: critically ill patients

Compound: CC[C@H](C)CCCCC(=O)N[C@@H](CCN)C(=O)N[C@H](C(=O)N[C@@H](CCN)C(=O)N[C@H]1CCNC(=O)[C@H]([C@@H](C)O)NC(=O)[C@H](CCN)NC(=O)[C@H](CCN)NC(=O)[C@H](CC(C)C)NC(=O)[C@@H](CC(C)C)NC(=O)[C@H](CCN)NC1=O)[C@@H](C)O [colistin sulfate] (HELM PEPTIDE1{[CC[C@H](C)CCCCC(=O)[*:2]].[Dab].T.[Dab].[Dab].[Dab].[dL].L.[Dab].[Dab].T}$PEPTIDE1,PEPTIDE1,5:R3-11:R2$$$V2.0)
AUC(0-t) [1]: 12500 ± 6410 ng·h/mL
Q, bootstrap median (Population PK model; bootstrap, 1000 samples): 27.15 L/h
V1, bootstrap median (Population PK model; bootstrap, 1000 samples): 20.58 L
V2, bootstrap median (Population PK model; bootstrap, 1000 samples): 34.71 L
θCysC, bootstrap median (Population PK model; bootstrap, 1000 samples): −0.537
θwt, bootstrap median (Population PK model; bootstrap, 1000 samples): 1.189
CL, bootstrap median (Population PK model; bootstrap, 1000 samples, 989 successful): 3.18 L/h
θCysC, final model estimate (Population PK model; effect of CysC on CL, (CYSC/2.31)^θ): −0.626
θwt, final model estimate (Population PK model; effect of WT on CL, (WT/65)^θ): 1.030
clearance (Population PK model; human, plasma, iv): 61.5 mL/min
Q, final model estimate (Population PK model; intercompartmental clearance, patients on CVVHDF): 25.30 L/h
V1, final model estimate (Population PK model; volume of distribution in the central compartment, patients on CVVHDF): 20.50 L
V2, final model estimate (Population PK model; volume of distribution in the peripheral compartment, patients on CVVHDF): 33.20 L
protein binding rate [2]: about 50%
population typical value CL, previous research ([3]; first of two values): 0.994 L/h
population typical value CL, previous research ([3]; second of two values): 1.5 L/h
plasma concentration range ([3]; non-CRRT patients): 0.28 to 6.20 mg/L
steady-state trough concentration ([4]; CRRT group, p = 0.328 vs non-CRRT): 0.58 ± 0.30 mg/L
steady-state trough concentration ([4]; non-CRRT group): 0.64 ± 0.25 mg/L
solubility in water [5]: water-soluble

MIC [6]: ≥ 8 mg/L
Compound: C[C@@H](O)[C@H]1C(=O)N2C(C(=O)O)=C(S[C@@H]3CN[C@H](C(=O)N(C)C)C3)[C@H](C)[C@H]12 [meropenem]

Compound: polymyxin B sulfate
population typical value of CL ([7]; CVVH group): 4.52 L/h
AUC ([7]; CVVH group, p < 0.001 vs non-CVVH): 27.94 ± 10.92 mg·h/L
population typical value of CL ([7]; non-CVVH group): 1.95 L/h
AUC ([7]; non-CVVH group): 77.89 ± 35.66 mg·h/L
